Reference: ChEMBL document CHEMBL1138379, “Syntheses of F-18 labeled fluoroalkyltyrosine derivatives and their biological evaluation in rat bearing 9L tumor” (Bioorg Med Chem Lett, 2007)

What was measured:
[1] = system: Blood; test: Biodistribution in blood of Fisher 344 rat bearing 9L tumor after 60 mins; format: ADME, organism-based; settings: in vivo, 1 h
Procedure, shortened: (§1)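 9L tumor cells (5 × 10^6) inoculated into Fisher 344 rats, used 14-18 days later. Rats anesthetized with ethyl ether, given ~3.7 MBq [18F] tracer in 100 µL PBS via tail vein, sacrificed with ether at set times (10-120 min). Tissues dissected, weighed and gamma-counted. Values are %ID/g, mean ± SD, n = 4. Ratios taken from tissue uptake.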

[2] = system: Lung; test: Biodistribution in lung of Fisher 344 rat bearing 9L tumor after 30 mins; format: ADME, organism-based; settings: in vivo, 0.5 h; procedure, shortened: as §1
[3] = system: Femur; test: Biodistribution in femur of Fisher 344 rat bearing 9L tumor after 60 mins; format: ADME, organism-based; settings: in vivo, 1 h; procedure, shortened: as §1
[4] = Ratio of biodistribution in tumor to brain in Fisher 344 rat bearing 9L tumor after 60 mins; format: ADME, organism-based; settings: in vivo, 1 h; procedure, shortened: as §1
[5] = Partition coefficient, log P of the compound; format: physicochemical; settings: octanol/water
Procedure, shortened: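 Shake-flask partition between 2.0 mL 1-octanol and 2.0 mL water. 10 µL of HPLC-purified radiotracer added, mixed 2 min at room temperature. Radioactivity counted in 300 µL of each phase to give log P.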

| Compound | Drug uptake [1] | Drug uptake [2] | Drug uptake [3] | Ratio [4] | logP [5] |
| --- | --- | --- | --- | --- | --- |
| NC(Cc1ccc(O)c(CCC[18F])c1)C(=O)O (stereo not given) | 0.64 % ID/g | 0.78 % ID/g | 1.45 % ID/g | 4.05 | -1.07 |
| COc1ccc(CC(N)C(=O)O)cc1CC[18F] (stereo not given) | 0.25 % ID/g | 0.37 % ID/g | 0.22 % ID/g | 1.9 | -0.75 |
| NC(Cc1ccc(O)c(CC[18F])c1)C(=O)O (stereo not given) | 0.06 % ID/g | 0.12 % ID/g | 0.76 % ID/g | 2.92 | -1.37 |
| COc1ccc(CC(N)C(=O)O)cc1CCC[18F] (stereo not given) | 0.24 % ID/g | 0.34 % ID/g | 0.18 % ID/g | 2.6 | -0.29 |
